The results in this text go back to ChEMBL document CHEMBL1781927, “Highly selective c-Jun N-terminal kinase (JNK) 3 inhibitors with in vitro CNS-like pharmacokinetic properties II. Central core replacement” (Bioorg Med Chem Lett, 2011).

Structures are written as SMILES. ≈ marks a conversion by molar mass, not a printed value.

Series [1] deals with Mitogen-activated protein kinase 10 (Homo sapiens, UniProt P53779). Put plainly: Inhibition of JNK3 by TR-FRET assay. The essentials:
(§1)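 IC50s were determined at a single fixed ATP concentration, and each value is the mean of at least three independent experiments.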

Series [2] addresses Mitogen-activated protein kinase 8 (Homo sapiens, UniProt P45983). As to the kind of experiment: Inhibition of JNK1 by TR-FRET assay. The essentials: as §1
The target of series [3] is Mitogen-activated protein kinase 9 (Homo sapiens, UniProt P45984). Put plainly: Inhibition of JNK2 by TR-FRET assay. The gist of the method: as §1
Mitogen-activated protein kinase 9, sequence (P45984 whole entry): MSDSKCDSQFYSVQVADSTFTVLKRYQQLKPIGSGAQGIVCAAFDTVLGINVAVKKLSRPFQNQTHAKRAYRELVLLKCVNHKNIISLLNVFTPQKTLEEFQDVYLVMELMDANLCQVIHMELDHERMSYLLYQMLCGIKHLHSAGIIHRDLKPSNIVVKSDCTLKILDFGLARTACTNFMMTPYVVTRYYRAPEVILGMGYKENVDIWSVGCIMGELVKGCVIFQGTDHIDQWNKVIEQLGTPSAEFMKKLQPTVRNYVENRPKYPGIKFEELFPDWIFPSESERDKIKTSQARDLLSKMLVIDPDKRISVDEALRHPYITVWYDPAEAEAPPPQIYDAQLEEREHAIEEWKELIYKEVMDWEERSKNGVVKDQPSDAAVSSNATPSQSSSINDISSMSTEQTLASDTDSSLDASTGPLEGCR
A short description of series [4]: Solubility of the compound. The format is physicochemical.
Series [5] is described as follows: Oxidative metabolic stability in mouse liver microsomes assessed as compound remaining after 30 mins. The format is ADME, Microsome. The note with it: read-out: Stability. The essentials: (§2)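 Liver microsomes, mouse or human, were incubated with the compound for 30 min under oxidative conditions. The read-out is the percent of parent compound remaining.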
Series [6] in a line: Oxidative metabolic stability in human liver microsomes assessed as compound remaining after 30 mins. Conditions: read-out: Stability. In kind it is ADME, Microsome. The essentials: as §2
Series [7] can be described thus: Metabolic stability in mouse liver microsomes assessed as compound remaining after 60 mins in presence of UDPGA. In kind it is ADME, Microsome. The note with it: read-out: Stability.
Series [8] is described as follows: Apparent permeability from apical to basolateral side in MDCK2 cells at 5 uM after 120 mins. Conditions: dog, MDCK. In kind it is ADME, cell-based, Canis lupus familiaris, MDCK-II.
Series [9] is described as follows: Metabolic stability in human liver microsomes assessed as compound remaining after 60 mins in presence of UDPGA. The format is ADME, Microsome. The note with it: read-out: Stability.
Series [10] can be described thus: Selectivity ratio of IC50 for JNK1 to IC50 for JNK3.
Series [11] in a line: Efflux ratio, permeability from apical to basolateral side to basolateral to apical side in MDR1 expressing MDCK2 cells at 5 uM after 120 mins. The format is ADME, cell-based, Canis lupus familiaris. The note with it: dog, mdck-ii, 2 h.

Mitogen-activated protein kinase 10, sequence (P53779 whole entry): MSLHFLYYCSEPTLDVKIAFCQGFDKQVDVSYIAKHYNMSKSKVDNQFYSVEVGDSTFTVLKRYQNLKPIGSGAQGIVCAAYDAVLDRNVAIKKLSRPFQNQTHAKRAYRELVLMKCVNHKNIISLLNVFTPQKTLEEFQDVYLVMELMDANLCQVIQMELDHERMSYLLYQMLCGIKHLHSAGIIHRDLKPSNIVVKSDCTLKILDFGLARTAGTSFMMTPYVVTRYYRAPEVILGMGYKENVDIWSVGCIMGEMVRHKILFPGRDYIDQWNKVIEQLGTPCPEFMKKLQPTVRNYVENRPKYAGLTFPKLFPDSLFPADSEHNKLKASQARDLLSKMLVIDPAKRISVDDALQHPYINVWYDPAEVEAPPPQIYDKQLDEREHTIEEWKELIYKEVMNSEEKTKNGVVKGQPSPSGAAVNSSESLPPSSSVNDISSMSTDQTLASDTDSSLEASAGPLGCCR
Mitogen-activated protein kinase 8, sequence (P45983 whole entry): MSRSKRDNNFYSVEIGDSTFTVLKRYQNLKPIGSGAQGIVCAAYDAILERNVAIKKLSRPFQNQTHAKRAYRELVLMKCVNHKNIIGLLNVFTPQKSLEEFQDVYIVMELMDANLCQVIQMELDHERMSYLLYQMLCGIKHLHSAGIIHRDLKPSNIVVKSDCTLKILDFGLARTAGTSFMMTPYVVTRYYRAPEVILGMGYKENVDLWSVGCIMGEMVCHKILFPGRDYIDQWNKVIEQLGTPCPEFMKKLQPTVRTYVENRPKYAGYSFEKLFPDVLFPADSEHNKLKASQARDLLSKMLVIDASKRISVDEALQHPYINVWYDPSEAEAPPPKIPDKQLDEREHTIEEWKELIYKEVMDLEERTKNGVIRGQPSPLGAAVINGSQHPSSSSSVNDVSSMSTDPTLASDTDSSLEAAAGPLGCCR

With `N/N=c1\[nH]nc(-c2ccncc2)n1-c1ccc2ccccc2c1`, the results for the IC50 in [1], in series [2] and in series [3] were 14.9 µM, > 50 µM and 34 µM, respectively. Moreover, the concentration in solution in [4] (solubility) was 65 µM (≈ 19.7 µg/mL).
The matching figures for `Cc1nnc(-c2ccncc2)n1-c1ccc2ccccc2c1`: 18.3 µM, > 50 µM, 46.2 µM and 100 µM (≈ 28.6 µg/mL).
As for `c1ccc2cc(-c3ccnn3-c3ccncc3)ccc2c1`, the remaining at 0.5 h in [5] was 0%; in [6], 2%. Also, the IC50 in series [1] is 2.46 µM; in [2], 41.9 µM; in [3], 9.31 µM.
Consider `FC(F)(F)c1nnc(-c2ccncc2)n1-c1ccc2ccccc2c1`, for which the IC50 in series [1], in [2] and in series [3] was > 50 µM throughout. Moreover, in series [4], the concentration in solution (solubility) was 15 µM (≈ 5.1 µg/mL).
For the compound `c1ccc2cc(-n3nnnc3-c3ccncc3)ccc2c1`, the figures for the IC50 in [1], in series [2] and in series [3] were 49.1 µM, > 50 µM and > 50 µM, respectively. The same compound returned a solubility in series [4] of 15 µM (≈ 4.1 µg/mL).
On to `c1ccc2cc(-n3cnnc3-c3ccncc3)ccc2c1`, for which the remaining at 1 h in series [7] amounted to 87%; in series [9] it was 100%. In addition, the figures for the remaining at 0.5 h in series [5] and in series [6] were 76% and 100%, respectively. The IC50 in series [1] was 4.48 µM; in series [2], > 50 µM; in [3], 19 µM. Moreover, the Papp A→B at 2 h, 5 µM in series [8] stood at 30.6 ×10⁻⁶ cm/s. In [4], this compound gave a solubility of 35 µM (≈ 9.53 µg/mL).
In the case of `Clc1nnn(-c2ccncc2)c1-c1ccc2ccccc2c1`, the figures for the remaining at 0.5 h in [5] and in series [6] were 0% and 5%, respectively. Moreover, the results for the IC50 in series [1], in series [2] and in series [3] were 12.6 µM, > 50 µM and 37.9 µM, respectively.
For `Cc1cc(-c2n[nH]c(=S)n2-c2ccc3ccccc3c2)ccn1`, the IC50 was 14.8 µM in series [1], > 50 µM in [2] and 15.3 µM in series [3]. The compound also returned a solubility in series [4] of 100 µM (≈ 31.8 µg/mL).
Regarding `c1ccc2cc(-c3[nH]nnc3-c3ccncc3)ccc2c1`, the remaining at 0.5 h was found to be 2% in series [5] and 44% in [6]. The IC50 in series [1] was found to be 0.364 µM; in series [2], 6.85 µM; in series [3] it was 1.22 µM. For the same compound, the Papp A→B at 2 h, 5 µM in [8] came to 15.2 ×10⁻⁶ cm/s.
`c1ccc2cc(-c3[nH]ncc3-c3ccncc3)ccc2c1`: the Ratio IC50 in [10] was determined as 20.
Take `c1ccc2cc(-n3nccc3-c3ccncc3)ccc2c1`: the remaining at 0.5 h amounted to 11% in series [5] and 58% in series [6]. The IC50 in series [1] is 1.23 µM; in series [2], > 50 µM; in series [3], 4.88 µM.
Regarding `c1ccc2cc(-c3nnnn3-c3ccncc3)ccc2c1`, the remaining at 0.5 h in series [5] was determined as 0%; in series [6], 16%. The half-inhibitory concentration (IC50) in series [1], in [2] and in series [3] was > 50 µM in each case.
Consider `S=c1[nH]nc(-c2ccnc(Br)c2)n1-c1ccc2ccccc2c1`, for which the IC50 in [1], in [2] and in [3] was > 50 µM throughout. Also, in series [4], the solubility stood at 35 µM (≈ 13.4 µg/mL).
Take `S=c1[nH]nc(-c2ccncc2)n1-c1ccc2ncccc2c1`: the IC50 in series [1] is 31.8 µM; in series [2] it was > 50 µM; in [3] it was > 50 µM. This compound gave a solubility in series [4] of 15 µM (≈ 4.58 µg/mL).
For the compound `c1ccc2cc(-c3ncncc3-c3ccncc3)ccc2c1`, the remaining at 0.5 h came to 0% in [5] and 29% in series [6]. Moreover, the IC50 is 4.13 µM in [1], > 50 µM in [2] and 18.1 µM in series [3].
As to `Cc1cc(-c2n[nH]c(=S)n2-c2cnc3ccccc3c2)ccn1`, the IC50 in series [1], in series [2] and in series [3] was > 50 µM each time. This compound also had a solubility in series [4] of 100 µM (≈ 31.9 µg/mL).
For the compound `Clc1nnc(-c2ccncc2)n1-c1ccc2ccccc2c1`, the IC50 was 30.4 µM in series [1], > 50 µM in series [2] and > 50 µM in series [3]. The compound further showed a solubility in series [4] of 78 µM (≈ 23.9 µg/mL).
For `S=c1[nH]nc(-c2ccnc(NCC3CC3)c2)n1-c1ccc2ccccc2c1`, the figures for the concentration for half-maximal inhibition (IC50) in [1], in series [2] and in series [3] were 0.945 µM, > 50 µM and 2.25 µM, respectively. In series [4], this compound gave a solubility of 35 µM (≈ 13.1 µg/mL).
For the compound `c1ccc2cc(-n3nncc3-c3ccncc3)ccc2c1`, the IC50 in series [1] is 2.67 µM; in [2], > 50 µM; in series [3] it was 9.14 µM.
For `S=c1[nH]nc(-c2ccncc2)n1-c1cnc2ccccc2c1`, the IC50 in series [1], in series [2] and in [3] was > 50 µM in each case. Besides, the solubility in [4] was 100 µM (≈ 30.5 µg/mL).
Consider `c1ccc2cc(-c3cnnn3-c3ccncc3)ccc2c1`, for which the remaining at 1 h turned out to be 90% in series [7] and 78% in [9]. Besides, the remaining at 0.5 h turned out to be 0% in series [5] and 12% in series [6]. Further, the IC50 in [1] is 4.81 µM; in series [2], > 50 µM; in [3], 18.6 µM. Also, the Papp A→B at 2 h, 5 µM in [8] worked out at 37.9 ×10⁻⁶ cm/s.
In the case of `c1ccc2cc(-c3n[nH]cc3-c3ccncc3)ccc2c1`, the remaining at 1 h came to 100% in series [7] and 73% in series [9]. Besides, the figures for the remaining at 0.5 h in series [5] and in [6] were 1% and 52%, respectively. Besides, the figures for the IC50 in series [1], in series [2] and in series [3] were 0.245 µM, 7.15 µM and 0.864 µM, respectively. Moreover, the Ratio in [11] was determined as 1.14. In [8], the Papp A→B at 2 h, 5 µM was found to be 16.9 ×10⁻⁶ cm/s.
Take `c1ccc2cc(-n3ccnc3-c3ccncc3)ccc2c1`: the remaining at 0.5 h in series [5] was found to be 0%; in series [6] it was 18%. Also, the IC50 is 1.91 µM in [1], > 50 µM in series [2] and 6.39 µM in series [3].
Consider `c1ccc2cc(-c3nn[nH]c3-c3ccncc3)ccc2c1`, for which, in series [10], the Ratio IC50 is 20.
As to `Fc1cnccc1-c1n[nH]c(=S)n1-c1ccc2ccccc2c1`, the IC50 is 27.4 µM in series [1], > 50 µM in series [2] and 34.6 µM in series [3]. In series [4], the solubility was determined as 35 µM (≈ 11.3 µg/mL).
On the same counts, the results for `S=c1[nH]nc(-c2ccnc(NC3CCCCC3)c2)n1-c1ccc2ccccc2c1` are 0.0522 µM, > 50 µM, 0.0665 µM and 5 µM (≈ 2.01 µg/mL).
Regarding `Nc1cc(-c2n[nH]c(=S)n2-c2ccc3ccccc3c2)ccn1`, the IC50 worked out at 1.03 µM in [1], 24.3 µM in series [2] and 0.504 µM in [3]. The concentration in solution in series [4] (solubility) was 100 µM (≈ 31.9 µg/mL).
